Columns and labels:
Trichoplusia ni [1] = experiment: Oviposition deterrent activity against adult female Trichoplusia ni (cabbage looper) moths introduced along with male moths into oviposition cage containing compound pretreated cabbage leaves assessed as eggs laying on the leaf disks at 0.25% after 48 hr; assay type: functional
Procedure, shortened: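 Choice test: one male and one female moth were caged with a control and a treated cabbage leaf (~100-110 cm²). Each side was sprayed with 0.5 mL MeOH or methanolic test solution at 0.25%. Values are mean ± SE, N = 35-40.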

Trichoplusia ni [2] = experiment: Feeding deterrent activity against freshly molted third-instar larval stage of Trichoplusia ni (cabbage looper) in compound pretreated cabbage leaves after 3 to 5 hr by leaf disk choice bioassay; assay type: functional, organism-based
Procedure, shortened: (§1)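 Leaf-disk choice test on greenhouse cabbage (Stonehead) leaves from 5-6-week plants. Freshly molted third-instar T. ni from a diet-reared colony (>50 generations) were starved 4-5 h. One disk had 10 μL test solution painted on each side, the other carrier solvent only. There were 25 larvae per treatment. Run ended at ~50% control disk eaten (3-5 h). Deterrence = (C−T)/(C+T)×100 from consumed areas.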

Trichoplusia ni [3] = experiment: Feeding deterrent activity against freshly molted third-instar larval stage of Trichoplusia ni (cabbage looper) in compound pretreated cabbage leaves at 50 ug/cm2 after 3 to 5 hr by leaf disk choice bioassay; assay type: functional; procedure, shortened: as §1
Trichoplusia ni [4] = settings: in vivo, 24 h

C=CCc1cccc(OC)c1OCC
Activity (Trichoplusia ni [1]): 31% | DC50 (Trichoplusia ni [2]): 20 microg/cm2 | Activity (Trichoplusia ni [3]): 100% | mortality (Trichoplusia ni [4]): 27%

C=CCc1cc(OCCC)ccc1OCCC(C)C
Activity (Trichoplusia ni [1]): 20% | DC50 (Trichoplusia ni [2]): 15 microg/cm2 | Activity (Trichoplusia ni [3]): 83% | mortality (Trichoplusia ni [4]): 27%

C=CCOc1ccc(CC=C)cc1OC [ALLYLEUGENOL]
Activity (Trichoplusia ni [1]): 16% | DC50 (Trichoplusia ni [2]): 15 microg/cm2 | Activity (Trichoplusia ni [3]): 86% | mortality (Trichoplusia ni [4]): 18%

C=CCc1cc(OC)ccc1OCCC
Activity (Trichoplusia ni [1]): 7% | DC50 (Trichoplusia ni [2]): 9.4 microg/cm2 | Activity (Trichoplusia ni [3]): 92% | mortality (Trichoplusia ni [4]): 6.4%

COc1cccc(OCCC(C)C)c1 [1-isopentyloxy-3-methoxybenzene]
Activity (Trichoplusia ni [1]): 30% | DC50 (Trichoplusia ni [2]): 29 microg/cm2 | Activity (Trichoplusia ni [3]): 89% | mortality (Trichoplusia ni [4]): 30%

CCOc1ccc2c(c1)CC(C)O2 (stereo not given)
Activity (Trichoplusia ni [1]): -12% | DC50 (Trichoplusia ni [2]): 16 microg/cm2 | Activity (Trichoplusia ni [3]): 100% | mortality (Trichoplusia ni [4]): 1%

C=CCc1cc(OCCC)ccc1OC
Activity (Trichoplusia ni [1]): 37% | DC50 (Trichoplusia ni [2]): 19 microg/cm2 | Activity (Trichoplusia ni [3]): 68% | mortality (Trichoplusia ni [4]): 17%

C=CCc1cccc(OCCC)c1O
Activity (Trichoplusia ni [1]): 7% | DC50 (Trichoplusia ni [2]): 20.6 microg/cm2 | Activity (Trichoplusia ni [3]): 100% | mortality (Trichoplusia ni [4]): 17%

C=CCOc1ccc(OC)cc1 [1-allyloxy-4-methoxybenzene]
Activity (Trichoplusia ni [1]): 13% | DC50 (Trichoplusia ni [2]): 30 microg/cm2 | Activity (Trichoplusia ni [3]): 62% | mortality (Trichoplusia ni [4]): 6%

CCCCOc1ccc2c(c1)CC(C)O2 (stereo not given)
Activity (Trichoplusia ni [1]): -12% | DC50 (Trichoplusia ni [2]): 16 microg/cm2 | Activity (Trichoplusia ni [3]): 100% | mortality (Trichoplusia ni [4]): 1%

C=CCc1cc(OCCC(C)C)ccc1OCCC
Activity (Trichoplusia ni [1]): 21% | DC50 (Trichoplusia ni [2]): 33 microg/cm2 | Activity (Trichoplusia ni [3]): 65% | mortality (Trichoplusia ni [4]): 17%

C=CCc1cc(OCCCC)ccc1OCCC
Activity (Trichoplusia ni [1]): 21% | DC50 (Trichoplusia ni [2]): 33 microg/cm2 | Activity (Trichoplusia ni [3]): 65% | mortality (Trichoplusia ni [4]): 17%

C=CCc1cc(OC)ccc1O
Activity (Trichoplusia ni [1]): 51% | DC50 (Trichoplusia ni [2]): 57 microg/cm2 | Activity (Trichoplusia ni [3]): 51% | mortality (Trichoplusia ni [4]): 3.3%

C=CCc1cccc(OCCCC)c1O
Activity (Trichoplusia ni [1]): 7% | DC50 (Trichoplusia ni [2]): 20.6 microg/cm2 | Activity (Trichoplusia ni [3]): 100% | mortality (Trichoplusia ni [4]): 17%

C=CCc1cccc(OCCC(C)C)c1OCC
Activity (Trichoplusia ni [1]): 31% | DC50 (Trichoplusia ni [2]): 20 microg/cm2 | Activity (Trichoplusia ni [3]): 100% | mortality (Trichoplusia ni [4]): 27%

C=CCc1cc(OCCC(C)C)ccc1OCCC(C)C
Activity (Trichoplusia ni [1]): 20% | DC50 (Trichoplusia ni [2]): 15 microg/cm2 | Activity (Trichoplusia ni [3]): 83% | mortality (Trichoplusia ni [4]): 27%

C=CCOc1cccc(OCC=C)c1
Activity (Trichoplusia ni [1]): 26% | DC50 (Trichoplusia ni [2]): 20 microg/cm2 | Activity (Trichoplusia ni [3]): 97% | mortality (Trichoplusia ni [4]): 13%

C=CCc1cc(OCCCC)ccc1OCCC(C)C
Activity (Trichoplusia ni [1]): 20% | DC50 (Trichoplusia ni [2]): 15 microg/cm2 | Activity (Trichoplusia ni [3]): 83% | mortality (Trichoplusia ni [4]): 27%

C=CCc1cc(OCCCC)ccc1OCC
Activity (Trichoplusia ni [1]): 64% | DC50 (Trichoplusia ni [2]): 22 microg/cm2 | Activity (Trichoplusia ni [3]): 66% | mortality (Trichoplusia ni [4]): 3.3%

C=CCOc1ccccc1OCCC [1-allyloxy-2-propoxybenzene]
Activity (Trichoplusia ni [1]): 12% | DC50 (Trichoplusia ni [2]): 12 microg/cm2 | Activity (Trichoplusia ni [3]): 96% | mortality (Trichoplusia ni [4]): 10%

C=CCOc1cccc(OC)c1
Activity (Trichoplusia ni [1]): 9% | DC50 (Trichoplusia ni [2]): 34 microg/cm2 | Activity (Trichoplusia ni [3]): 66% | mortality (Trichoplusia ni [4]): 33%

C=CCc1cccc(OC)c1O
Activity (Trichoplusia ni [1]): 7% | DC50 (Trichoplusia ni [2]): 20.6 microg/cm2 | Activity (Trichoplusia ni [3]): 100% | mortality (Trichoplusia ni [4]): 17%

C=CCc1cccc(OCC)c1O
Activity (Trichoplusia ni [1]): 7% | DC50 (Trichoplusia ni [2]): 20.6 microg/cm2 | Activity (Trichoplusia ni [3]): 100% | mortality (Trichoplusia ni [4]): 17%

C=CCc1cccc(OC)c1OC
Activity (Trichoplusia ni [1]): 32% | DC50 (Trichoplusia ni [2]): 15.5 microg/cm2 | Activity (Trichoplusia ni [3]): 100% | mortality (Trichoplusia ni [4]): 17%

C=CCc1cc(OCCC(C)C)ccc1OCC
Activity (Trichoplusia ni [1]): 64% | DC50 (Trichoplusia ni [2]): 22 microg/cm2 | Activity (Trichoplusia ni [3]): 66% | mortality (Trichoplusia ni [4]): 3.3%
